In ChEMBL document CHEMBL4011629, “New Disubstituted Quindoline Derivatives Inhibiting Burkitt's Lymphoma Cell Proliferation by Impeding c-MYC Transcription” (J Med Chem, 2017):
Activity calls are given as the source filed them. The calls are words filed in the database; no cut-off is given here.

Assays:
Raji [1] = test: Induction of apoptosis in human Raji cells assessed as upregulation of cleaved PARP expression up to 4 uM after 12 hrs by Western blot method; format: functional, cell-based
Procedure, shortened: (§1)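 After compound exposure (12 h for cell-cycle and apoptosis markers), RAJI cells were lysed in 1% NP-40 buffer. Protein at 50 μg per lane was run on 3–12% SDS-PAGE and transferred to nitrocellulose. Blots were probed with primary antibodies (GAPDH as loading reference) and detected with an HRP secondary and enhanced chemiluminescence.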

Mus musculus = test: Toxicity in NOD/SCID nude mouse xenografted with human Raji cells assessed as reduction in viscera weight at 15 to 30 mg/kg, ip administered once daily for 2 weeks measured every day during compound dosing; format: organism-based; details: in vivo, 336 h
Procedure, shortened: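 NOD/SCID mice implanted subcutaneously in the underarm with 5 × 10^6 RAJI cells in 100 μL RPMI 1640 with 10% serum; tumours grown about 1 week, then mice randomized. Body weight recorded daily; organ weights taken at end.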

Raji [2] = test: Antitumor activity against human Raji cells xenografted in NOD/SCID nude mouse assessed as reduction in tumor weight at 15 to 30 mg/kg, ip administered once daily for 2 weeks relative to control; format: functional, organism-based
Procedure, shortened: (§2)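 NOD/SCID mice were implanted subcutaneously in the underarm with RAJI cells (5 × 10^6 per 100 μL of RPMI 1640 with 10% serum). Tumours reached […] after 1 week, and mice were then randomised. […] Tumour volume was recorded daily and tumour weight at the end.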

Homo sapiens [3] = species: Homo sapiens; test: Stabilization of c-Myc G-quadruplex DNA in human U266B1 cells assessed as downregulation of c-Myc mRNA level up to 4 uM after 12 hrs by RT-PCR method; format: cell-based
Procedure, shortened: (§3)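 RAJI, CCRF-CEM and U266B1 grown in RPMI 1640 with 10% fetal calf serum at 37 °C, plated at 1 × 10^6 cells/well overnight, then treated 12 h with 4, 2, 1 or 0.5 μM (DMSO control). RNA (2 μg) reverse-transcribed with oligo dT18/M-MLV; c-MYC, NM23-H2 and β-actin amplified by real-time PCR, checked on 1.5% agarose.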

Raji [4] = test: Cell cycle arrest in human Raji cells assessed as accumulation at S phase after 12 hrs by propidium iodide staining based flow cytometry (reference value: 32.2%); format: functional
Raji [5] = test: Induction of apoptosis in human Raji cells assessed as upregulation of p27 expression up to 4 uM after 12 hrs by Western blot method; format: functional, cell-based; procedure, shortened: as §1
Raji [6] = test: Cell cycle arrest in human Raji cells assessed as accumulation at G2/M phase after 12 hrs by propidium iodide staining based flow cytometry (reference value: 24.4%); format: functional
[7] = Inhibition of NM23-H2 binding to 5'-biotin labeled c-Myc Pu27 G-quadruplex DNA (unknown origin) […] by ELISA
Procedure, shortened: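 Biotin-Pu27 at 100 nM in 10 mM Tris-HCl pH 7.4 with 100 mM KCl was annealed and captured on streptavidin plates. Compound (serial halving from 50 μM in 3% BSA blocking buffer) was preincubated with 250 nM NM23-H2 for 1 h at 25 °C, then added to the DNA at 4 °C overnight. Bound protein was detected with anti-NM23-H2, an HRP secondary and TMB, read at A450; three replicates, DMSO control.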

Raji [8] = test: Cell cycle arrest in human Raji cells assessed as accumulation at G2/M phase after 24 hrs by propidium iodide staining based flow cytometry (reference value: 24.4%); format: functional
Raji [9] = test: Induction of apoptosis in human Raji cells assessed as downregulation of Cyclin D3 expression after 12 hrs by Western blot method; format: functional, cell-based; procedure, shortened: as §1
Raji [10] = test: Cell cycle arrest in human Raji cells assessed as accumulation at S phase after 48 hrs by propidium iodide staining based flow cytometry (reference value: 32.2%); format: functional
[11] = Stabilization of c-Myc Pu27 G-quadruplex DNA (unknown origin) assessed as induction of parallel G-quadruplex formation in absence of K+ ions by CD spectroscopic analysis
Procedure, shortened: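 CD spectra: Pu27 at 5 μM in 10 mM Tris-HCl pH 7.4 without or with 100 mM KCl, annealed 95 °C 5 min, slow-cooled, kept at 4 °C overnight, with ligand. Scanned 230–400 in a 4 mm quartz cuvette, 1 nm bandwidth and step, 0.5 s/point; buffer baseline subtracted.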

Raji [12] = test: Antiproliferative activity against human Raji cells after 48 hrs by MTT assay; format: functional, cell-based
Procedure, shortened: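 RAJI cells were seeded at 5 × 10^3 cells per well and treated for 48 h, with a DMSO-matched control. MTT at 0.5 mg/mL was added for 4 h at 37 °C, followed by overnight lysis at 37 °C and absorbance at 570 nm. Each assay was done in triplicate. IC50 came from the dose-dependent percentage survival versus the control.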

[13] = Drug uptake in human Raji cells at 1 uM after 12 to 48 hrs; format: ADME, cell-based
Homo sapiens [14] = species: Homo sapiens; test: Stabilization of c-Myc G-quadruplex DNA in human CCRF-CEM cells assessed as downregulation of c-Myc mRNA level at 2 uM after 12 hrs by RT-PCR method relative to control; format: cell-based; procedure, shortened: as §3
Homo sapiens [15] = species: Homo sapiens; test: Stabilization of c-Myc G-quadruplex DNA in human Raji cells assessed as decrease in amplification of exon-1 after 12 hrs by RT-PCR method; format: cell-based
Procedure, shortened: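 Exon-specific assay: RAJI and CA46 cells exposed to various ligand concentrations for 12 h; total RNA (2 μg) reverse-transcribed with oligo dT18 and M-MLV (42 °C 1 h). c-MYC exon 1 and exon 2, NM23-H2 and β-actin amplified by real-time PCR, products run on 1% agarose; untreated cells as control; three repeats, two-tailed unpaired t test.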

Raji [16] = test: Effect on NM23-H2 protein expression in human Raji cells up to 4 uM up to 48 hrs by Western blot method; format: functional, cell-based; procedure, shortened: as §1
Raji [17] = test: Antitumor activity against human Raji cells xenografted in NOD/SCID nude mouse assessed as reduction in tumor volume at 30 mg/kg, ip administered once daily for 2 weeks relative to control; format: functional; procedure, shortened: as §2
Raji [18] = test: Induction of apoptosis in human Raji cells assessed as early apoptotic cells at 0.5 uM after 48 hrs by Annexin V-FITC/propidium iodide staining based flow cytometry (reference value: 1.8%); format: functional
Procedure, shortened: (§4)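 RAJI cells exposed to compound or control medium for 12 or 48 h were washed in PBS and resuspended in binding buffer. They were stained with FITC annexin V and PI for 15 min in the dark, and fluorescence was measured by flow cytometry.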

Raji [19] = test: Induction of apoptosis in human Raji cells assessed as late apoptotic cells at 1 uM after 12 hrs by Annexin V-FITC/propidium iodide staining based flow cytometry relative to control; format: functional; procedure, shortened: as §4
[20] = Selectivity ratio of Kd for 5'-FAM labeled duplex DNA (unknown origin) to Kd for 5'-FAM labeled c-Myc Pu27 G-quadruplex DNA (unknown origin)
Procedure, shortened: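 MST binding: FAM-Pu27 or FAM-duplex oligo at 10 μM in 10 mM Tris-HCl pH 7.4 with 150 mM KCl, annealed 95 °C 5 min, slow-cooled, held 4 °C overnight. Ligand titrated as a 12-point series, 0–20 μM for G4 or up to 200 μM for duplex. KD fitted with Hill model; three replicates.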

inhibition [7]: Dose-dependent effect
Activity [11]: Active
IC50 (Raji [12]): 4.7 µM
Drug uptake [13]: Not Active
Selectivity ratio [20]: 8
SMILES: CN(C)CCCNc1c2ccccc2nc2c1oc1ccc(OCC3CCN(C)CC3)cc12
Activity (Raji [1]): Active
Activity (Mus musculus): Non-Toxic
Activity (Raji [2]): Active
Activity (Homo sapiens [3]): inactive
Activity (Raji [4]): 5.5%
Activity (Raji [5]): Active
Activity (Raji [6]): 29.3%
Activity (Raji [8]): 19.3%
Activity (Raji [9]): Dose-dependent effect
Activity (Raji [10]): 21.4%
Activity (Homo sapiens [14]): < 20%
Activity (Homo sapiens [15]): Dose-dependent effect
Activity (Raji [16]): inactive
T/C (Raji [17]): 26.6%
Activity (Raji [18]): 12.2%
Activity (Raji [19]): 0.3%
